Screening results (PubChem)
Sampled rows, rich in hits. Any-hit rate of the full collection: about 2.9%.
TRPC4 potent: allosteric potentiators of mouse TRPC4 channel. Q9QUQ5. HEK293 TRPC4beta/mu-opioid, DAMGO EC20, Fluo-4 Ca2+ flux; stronger effect = higher value. B-score at 10 µM. 0.42% of 310,000 active;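 active = B-score of calcium response area above 5 SD of library B-scores, with initial fluorescence ratio within 5 SD of library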;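 also: B-score of integrated fluorescence ratio over time as area under calcium response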
Target sequence (Q9QUQ5 whole entry, looked up): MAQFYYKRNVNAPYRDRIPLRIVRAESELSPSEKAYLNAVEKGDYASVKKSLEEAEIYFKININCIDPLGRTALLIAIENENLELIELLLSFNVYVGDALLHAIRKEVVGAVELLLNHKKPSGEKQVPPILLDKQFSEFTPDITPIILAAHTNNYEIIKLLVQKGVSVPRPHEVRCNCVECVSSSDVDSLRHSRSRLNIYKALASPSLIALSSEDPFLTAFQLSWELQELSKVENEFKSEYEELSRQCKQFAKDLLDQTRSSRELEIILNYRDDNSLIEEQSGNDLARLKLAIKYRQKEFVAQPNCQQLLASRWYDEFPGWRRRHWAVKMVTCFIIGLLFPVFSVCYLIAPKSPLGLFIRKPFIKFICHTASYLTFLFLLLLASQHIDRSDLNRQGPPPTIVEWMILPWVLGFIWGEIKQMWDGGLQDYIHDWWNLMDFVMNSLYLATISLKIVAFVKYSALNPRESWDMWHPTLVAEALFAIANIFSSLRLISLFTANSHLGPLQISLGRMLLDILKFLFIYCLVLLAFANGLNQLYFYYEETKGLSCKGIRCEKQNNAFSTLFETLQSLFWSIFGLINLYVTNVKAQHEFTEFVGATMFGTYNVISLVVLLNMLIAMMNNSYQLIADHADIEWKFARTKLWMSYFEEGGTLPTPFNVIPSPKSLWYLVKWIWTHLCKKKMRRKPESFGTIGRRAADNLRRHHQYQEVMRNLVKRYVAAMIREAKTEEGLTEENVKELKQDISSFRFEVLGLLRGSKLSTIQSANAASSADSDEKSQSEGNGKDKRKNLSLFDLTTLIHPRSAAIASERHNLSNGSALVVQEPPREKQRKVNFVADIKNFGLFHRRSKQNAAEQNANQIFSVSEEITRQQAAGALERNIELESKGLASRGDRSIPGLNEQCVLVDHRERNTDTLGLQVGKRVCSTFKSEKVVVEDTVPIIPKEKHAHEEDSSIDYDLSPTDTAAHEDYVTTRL
TRPC6 act: mouse TRPC6 channel activation | Q61143 | HEK293-TRPC6 membrane potential dye fluorescence; stronger effect = higher value | B-score at 10 µM | 0.13% of 310,000 active | AID 2550;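 active = B-score of the integrated fluorescence ratio above library mean plus 3 SD, and starting fluorescence ratio within library mean plus 5 SD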;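 also: higher score means more depolarization so channel activation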
TRPC4 inh: blocks the mouse TRPC4 cation channel; Q9QUQ5; HEK293 TRPC4beta/mu-opioid, DAMGO-evoked Fluo4 calcium flux; stronger effect = lower value; B-score at 10 µM; 0.39% of 300,000 active; AID 2247;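 active = B-score over 3 SD under the library average, no early fluorescence shift, positive overall ratio signal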
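material = TRPC4beta/mu-opioid receptor HEK293 cell line | probe or stimulus = sequential submaximal and maximal DAMGO stimulation | compound dosing = one concentration per compound | measured by = Fluo4 Ca2+ flux fluorescence | evaluation = integrated fluorescence ratio relative to baseline, converted to per-well B score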
TRPC6 inhibitor: blocks the mouse TRPC6 cation channel; HEK293-TRPC6, membrane potential dye, ACh-evoked depolarization; stronger effect = lower value; AID 2553; 1.1% of 310,000 active; Q61143; B-score at 10 µM;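 active = B-score under library mean minus 3 SD, initial fluorescence not abnormally high, positive integrated signal ratio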;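 also: B-score derived from integrated fluorescence ratio over the kinetic read; more negative B-score means stronger inhibition of depolarization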
Kir21 inh: blocks the mouse Kir2.1 inward-rectifier potassium channel; P35561; HEK293-Kir2.1, FluxOR thallium flux fluorescence; stronger effect = lower value; AID 1672; B-score at 10 µM; 0.85% of 310,000 active;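 active = fluorescence ratio B-score at or below minus 3 SD of library scores, with starting-brightness B-score within 2 SD, cut at about -4.2 in these data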;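 also: channel flux triggered by added potassium and thallium sulfate stimulus; B-score of peak minus minimum fluorescence over baseline after thallium stimulus; more negative B-score means stronger Kir2.1 block with less thallium influx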
TRPC4 act: TRPC4 (mouse) channel activation | Q9QUQ5 | HEK293 TRPC4beta/mu-opioid, Fluo4 calcium fluorescence; stronger effect = higher value | B-score at 10 µM | 0.49% of 310,000 active;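 active = B-score above 5 SD of library B-scores, and initial fluorescence ratio not above library mean plus 5 SD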;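 also: positive B-score marks a calcium rise read as TRPC4 activation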
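Material: HEK293 stable line with TRPC4beta plus mu-opioid receptor; technique: Fluo4 calcium-sensitive dye fluorescence, kinetic, 1 Hz baseline; timing: Fluo4 dye loading 45 min at room temperature, 110 s recording; controls: assay buffer as low control, maximal DAMGO as high control; read-out: integrated baseline-normalised fluorescence ratio, converted to per-well B score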
The depositor's hits bear a star.

How did COc1cc(OC)c(C2N(c3ccc(Cl)c(Cl)c3)C(=O)C3CCCN32)cc1OC (configuration not stated) do in these assays?
TRPC4 potent: inactive; TRPC6 act: inactive; TRPC4 inh: inactive; TRPC6 inhibitor: inactive; Kir21 inh: -2; TRPC4 act: inactive

How did CCCC1NC(=S)N(C2CCCCC2)C1=O (configuration not stated) do in these assays?
TRPC4 potent: inactive; TRPC6 act: inactive; TRPC4 inh: inactive; TRPC6 inhibitor: inactive; Kir21 inh: 2.4; TRPC4 act: inactive

How did COC(=O)C(Cc1ccccc1)NC(=O)CCNC(=O)c1ccco1 (configuration not stated) do in these assays?
TRPC4 potent: inactive; TRPC6 act: inactive; TRPC4 inh: inactive; TRPC6 inhibitor: inactive; Kir21 inh: 3.9; TRPC4 act: inactive

How did O=C(Oc1ccc(/C=N/Nc2ccccc2)cc1)c1ccccc1 do in these assays?
TRPC4 potent: inactive; TRPC6 act: inactive; TRPC4 inh: inactive; TRPC6 inhibitor: inactive; Kir21 inh: -4.6*; TRPC4 act: inactive

Results for COC(=O)c1ccc(Oc2cc(C)nc(NCc3ccccc3)n2)cc1 ?
TRPC4 potent: inactive; TRPC6 act: inactive; TRPC4 inh: inactive; TRPC6 inhibitor: inactive; Kir21 inh: 0.65; TRPC4 act: inactive

How did Cc1ccccc1CSc1nnc(-c2ccco2)n1Cc1ccco1 do in these assays?
TRPC4 potent: inactive; TRPC6 act: inactive; TRPC4 inh: inactive; TRPC6 inhibitor: inactive; Kir21 inh: -8.2*; TRPC4 act: inactive

Results for Cc1noc(C)c1COC(=O)[C@@H](NC(=O)c1ccccc1Cl)C(C)C ?
TRPC4 potent: 48*; TRPC6 act: inactive; TRPC4 inh: inactive; TRPC6 inhibitor: inactive; Kir21 inh: 0; TRPC4 act: inactive

How did C=CCSc1nsc(NC(=O)Nc2ccc(F)cc2)n1 do in these assays?
TRPC4 potent: 11*; TRPC6 act: inactive; TRPC4 inh: inactive; TRPC6 inhibitor: inactive; Kir21 inh: -2; TRPC4 act: inactive

What do the screens show for `CCOC(=O)C1(Cc2cccc(F)c2)CCN(Cc2c(C)nn(CC)c2C)CC1`?
TRPC4 potent: inactive; TRPC6 act: inactive; TRPC4 inh: -6*; TRPC6 inhibitor: inactive; Kir21 inh: -1.4; TRPC4 act: inactive

What do the screens show for `COc1cccc(C(=O)N2CCN(Cc3ccccn3)CC2)c1`?
TRPC4 potent: inactive; TRPC6 act: inactive; TRPC4 inh: inactive; TRPC6 inhibitor: inactive; Kir21 inh: 0.39; TRPC4 act: inactive

How did OCc1nc2ccccc2n1CCCCOc1ccccc1 do in these assays?
TRPC4 potent: inactive; TRPC6 act: inactive; TRPC4 inh: inactive; TRPC6 inhibitor: inactive; Kir21 inh: -0.4; TRPC4 act: inactive

What do the screens show for `COc1ccccc1N1CCN(C(=O)c2cc(-c3ccccc3)on2)CC1`?
TRPC4 potent: inactive; TRPC6 act: inactive; TRPC4 inh: inactive; TRPC6 inhibitor: inactive; Kir21 inh: 0.16; TRPC4 act: inactive

How did Nc1nonc1C(=O)NCCN=Cc1cc(Cc2ccccc2)cc(Br)c1O do in these assays?
TRPC4 potent: inactive; TRPC6 act: inactive; TRPC4 inh: inactive; TRPC6 inhibitor: inactive; Kir21 inh: 0.32; TRPC4 act: inactive

What do the screens show for `CCOC(=O)C[C@H]1c2ccccc2S(=O)(=O)N1C1CC1`?
TRPC4 potent: inactive; TRPC6 act: inactive; TRPC4 inh: inactive; TRPC6 inhibitor: inactive; Kir21 inh: 0.04; TRPC4 act: inactive

What do the screens show for `CCN1CCN(c2cc(C(C)C)nc3c(-c4ccccc4)c(C)nn23)CC1`?
TRPC4 potent: inactive; TRPC6 act: inactive; TRPC4 inh: inactive; TRPC6 inhibitor: inactive; Kir21 inh: -8.1*; TRPC4 act: inactive

What do the screens show for `COCC(=O)Nc1ncc(S(=O)(=O)c2ccc([N+](=O)[O-])cc2)s1`?
TRPC4 potent: inactive; TRPC6 act: inactive; TRPC4 inh: inactive; TRPC6 inhibitor: inactive; Kir21 inh: 0.75; TRPC4 act: inactive

How did CCOC(=O)C1(CC2CC2)CCN(Cc2cn[nH]c2-c2cccc(F)c2)CC1 do in these assays?
TRPC4 potent: inactive; TRPC6 act: inactive; TRPC4 inh: inactive; TRPC6 inhibitor: inactive; Kir21 inh: -0.2; TRPC4 act: inactive

What do the screens show for `O=[N+]([O-])c1ccc(Sc2cccc[n+]2[O-])c2nonc12`?
TRPC4 potent: inactive; TRPC6 act: inactive; TRPC4 inh: inactive; TRPC6 inhibitor: inactive; Kir21 inh: -6.3*; TRPC4 act: inactive

Results for COCCCNC(=O)CSc1nc2cc(S(=O)(=O)N3CCCCC3)ccc2o1 ?
TRPC4 potent: inactive; TRPC6 act: inactive; TRPC4 inh: inactive; TRPC6 inhibitor: inactive; Kir21 inh: -0.97; TRPC4 act: inactive

Results for CC1=NN(C(=O)c2cc(C)nn2C)C(O)(C(F)(F)F)C1 (configuration not stated) ?
TRPC4 potent: inactive; TRPC6 act: inactive; TRPC4 inh: inactive; TRPC6 inhibitor: inactive; Kir21 inh: -0.3; TRPC4 act: inactive

How did Cc1ccc(Nc2nc(NCCCN3CCOCC3)nc(N)c2[N+](=O)[O-])cc1 do in these assays?
TRPC4 potent: inactive; TRPC6 act: inactive; TRPC4 inh: -6*; TRPC6 inhibitor: inactive; Kir21 inh: -0.49; TRPC4 act: inactive

What do the screens show for `Cc1c(NC(=O)CCCCCN2C(=O)c3ccccc3C2=O)c(=O)n(-c2ccccc2)n1C`?
TRPC4 potent: inactive; TRPC6 act: inactive; TRPC4 inh: inactive; TRPC6 inhibitor: inactive; Kir21 inh: -1.7; TRPC4 act: inactive

How did COc1ccc(S(=O)(=O)N2CCc3ccccc3C2)cc1OC do in these assays?
TRPC4 potent: inactive; TRPC6 act: inactive; TRPC4 inh: inactive; TRPC6 inhibitor: inactive; Kir21 inh: -4.2*; TRPC4 act: inactive

Results for O=C(c1ccc(COc2ccccc2Br)cc1)N1CCCCC1 ?
TRPC4 potent: 10*; TRPC6 act: inactive; TRPC4 inh: inactive; TRPC6 inhibitor: inactive; Kir21 inh: -0.91; TRPC4 act: inactive

Results for O=C(Nc1cccc(-c2cccc(F)c2)c1)C1CCN(Cc2ccco2)CC1 ?
TRPC4 potent: inactive; TRPC6 act: inactive; TRPC4 inh: inactive; TRPC6 inhibitor: inactive; Kir21 inh: -4.9*; TRPC4 act: inactive

Results for O=C(NC1CCN(Cc2ccccc2)CC1)c1cccc(S(=O)(=O)Nc2cc(C(F)(F)F)ccc2Cl)c1 ?
TRPC4 potent: 21*; TRPC6 act: inactive; TRPC4 inh: inactive; TRPC6 inhibitor: inactive; Kir21 inh: -0.14; TRPC4 act: inactive
